Experimental data taken from ChEMBL document CHEMBL4261642, “Design, synthesis, and ex vivo evaluation of a selective inhibitor for retinaldehyde dehydrogenase enzymes” (Bioorg Med Chem, 2018).
Active and inactive are the calls of the source. No cut-off for these calls is given here.

Assays:
[1] = species on record: Gallus gallus; assay: Inhibition of N-terminal His6-tagged recombinant chick RALDH3 expressed in Escherichia coli BL21(DE3) cells at 100 nM using RAL as substrate assessed as Vmax preincubated for 20 mins followed by substrate addition and measured after 30 mins in presence of NADH by fluorescence assay (reference value: 107.3 +/- 15.97 pmol/microM/min)
[2] = molecular target: T1, Retinal dehydrogenase 2 (Gallus gallus) (UniProt O93344); assay: Inhibition of N-terminal His6-tagged recombinant chick RALDH2 expressed in Escherichia coli BL21(DE3) cells at 250 nM using RAL as substrate assessed as remaining activity incubated up to 80 mins in presence of all-trans-retinaldehyde folowed by substrate addition and measured after 30 mins in presence of NAD+ by fluorescence assay
T1 sequence (whole entry): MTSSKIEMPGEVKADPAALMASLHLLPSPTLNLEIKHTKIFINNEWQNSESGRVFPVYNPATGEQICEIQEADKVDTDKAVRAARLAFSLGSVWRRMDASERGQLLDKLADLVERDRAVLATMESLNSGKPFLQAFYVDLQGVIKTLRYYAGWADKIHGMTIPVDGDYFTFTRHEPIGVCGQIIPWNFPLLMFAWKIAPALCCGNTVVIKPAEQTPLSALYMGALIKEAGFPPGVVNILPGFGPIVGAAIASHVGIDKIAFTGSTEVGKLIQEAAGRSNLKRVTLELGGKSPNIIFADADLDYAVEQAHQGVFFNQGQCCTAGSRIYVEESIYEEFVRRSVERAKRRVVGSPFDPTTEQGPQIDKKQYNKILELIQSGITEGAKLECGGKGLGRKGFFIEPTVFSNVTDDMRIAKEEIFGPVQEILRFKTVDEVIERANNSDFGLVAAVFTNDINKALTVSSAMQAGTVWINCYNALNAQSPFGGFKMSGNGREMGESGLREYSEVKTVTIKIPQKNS
Summary of the method: (§1)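 Chick RALDH2 (91 nM) pre-incubated with 250 nM inhibitor for 0–80 min at 37°C, alone or with 250 μM retinaldehyde or 250 μM NAD+. Reaction then started with the missing substrate and/or cofactor (250 μM retinaldehyde, 4 mM NAD), 30 min at 37°C. Fluorimetric NADH; % activity remaining. Triplicates.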

[3] = molecular target: T1, Retinal dehydrogenase 2 (Gallus gallus); assay: Inhibition of N-terminal His6-tagged recombinant chick RALDH2 expressed in Escherichia coli BL21(DE3) cells at 250 nM using RAL as substrate assessed as enzyme recovery preincubated with compound and 250 uM NAD+ up to 80 mins and measured after 30 mins in presence of NAD+ by fluorescence assay; parameters: scale not given: the % may be the effect or the level left; summary of the method: as §1
[4] = molecular target: T1, Retinal dehydrogenase 2 (Gallus gallus); assay: Inhibition of chick RALDH2 expressed in doxycycline-inducible HEK293 cells assessed as inhibition of ATRA synthesis at 0.05 uM after 24 hrs in presence of […]; format: cell-based
[5] = molecular target: T1, Retinal dehydrogenase 2 (Gallus gallus); assay: Inhibition of N-terminal His6-tagged recombinant chick RALDH2 expressed in Escherichia coli BL21(DE3) cells at 250 nM using RAL as substrate assessed as remaining activity preincubated for 10 mins followed by all-trans-retinaldehyde and substrate addition measured after 30 mins in presence of NAD+ by fluorescence assay; summary of the method: as §1

inhibition [2]: Active | Activity [3]: 52 to 65% | inhibition [4]: 42% | Activity [5]: 30.4%
Compound: CC1=C(/C=C/C(C)=C/C=C/C(C)=C/C(=O)C(Cl)Cl)C(C)(C)CCC1
Vmax [1]: 68.4 pmol/µM/min
